Test results reported in ChEMBL document CHEMBL4330179, “De Novo Discovery of Nonstandard Macrocyclic Peptides as Noncompetitive Inhibitors of the Zika Virus NS2B-NS3 Protease” (ACS Med Chem Lett, 2019).
Active and inactive are the calls of the source. Positions of bridges follow the written chain, without caps; N, C: chain ends. Non-standard residues stand in square brackets, D forms with d. Residues, ends and D or L forms follow the SMILES beside them. NMeY = CN[C@@H](Cc1ccc(O)cc1)C(=O)O; NMeF = CN[C@@H](Cc1ccccc1)C(=O)O; NMeS = CN[C@@H](CO)C(=O)O; Sar = CNCC(=O)O

Experiments:
[1] = molecular target: T1, Nonstructural protein 3 (Zika virus) (UniProt A0A024AXB9); assay: Competitive inhibition of C-terminal His6-tagged linked Zika virus NS2B-NS3 protease domain expressed in Escherichia coli Bl21(DE3) using Bz-Nle-Lys-Lys-Arg-AMC as substrate after 30 mins by Cornish-Bowden plot analysis
T1 sequence (A0A024AXB9 as listed by the source): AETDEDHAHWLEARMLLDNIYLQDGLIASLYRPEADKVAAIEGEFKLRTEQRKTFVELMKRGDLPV

Genome polyprotein [2] = molecular target: Genome polyprotein (West Nile virus, UniProt P06935); assay: Inhibition of C-terminal His6-tagged linked West Nile virus NS2B-NS3 protease domain expressed in Escherichia coli Bl21(DE3) preincubated for 15 mins followed by AbzGly-Leu-Lys-Arg-Gly-Gly-3-(NO2)Tyr substrate addition and measured for 15 mins by fluorescence method
Genome polyprotein (West Nile virus, UniProt P06935), sequence (P06935 1371-1501 limits assumed): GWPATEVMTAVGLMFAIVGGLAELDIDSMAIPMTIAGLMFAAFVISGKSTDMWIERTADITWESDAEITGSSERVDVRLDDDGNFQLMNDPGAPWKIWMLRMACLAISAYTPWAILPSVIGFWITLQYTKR
Genome polyprotein (West Nile virus, UniProt P06935), sequence (P06935 1502-2120 limits assumed): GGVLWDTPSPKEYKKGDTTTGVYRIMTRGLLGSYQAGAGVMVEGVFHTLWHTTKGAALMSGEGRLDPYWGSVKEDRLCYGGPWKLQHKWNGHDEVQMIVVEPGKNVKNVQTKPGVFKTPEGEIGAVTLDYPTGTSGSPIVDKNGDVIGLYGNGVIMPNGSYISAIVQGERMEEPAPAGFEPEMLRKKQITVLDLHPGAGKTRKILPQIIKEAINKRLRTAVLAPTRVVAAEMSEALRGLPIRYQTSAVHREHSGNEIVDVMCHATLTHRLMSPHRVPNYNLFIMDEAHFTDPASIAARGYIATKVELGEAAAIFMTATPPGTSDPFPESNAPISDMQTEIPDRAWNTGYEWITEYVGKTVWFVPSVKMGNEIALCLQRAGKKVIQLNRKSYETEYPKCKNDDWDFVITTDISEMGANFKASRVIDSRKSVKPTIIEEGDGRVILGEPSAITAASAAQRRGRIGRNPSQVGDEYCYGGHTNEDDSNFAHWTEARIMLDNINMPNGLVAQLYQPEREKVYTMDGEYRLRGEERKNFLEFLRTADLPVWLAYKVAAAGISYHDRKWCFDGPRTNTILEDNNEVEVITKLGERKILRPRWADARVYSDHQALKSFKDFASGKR
Outline: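 West Nile virus NS2B-NS3 protease at 150 nM with internally quenched substrate Abz-Gly-Leu-Lys-Arg-Gly-Gly-3-(NO2)Tyr. IC50 is calculated for 50 μM substrate.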

Nonstructural protein 3 [3] = molecular target: T2, Nonstructural protein 3 (Zika virus, UniProt A0A024AXB9); assay: Non-competitive inhibition of C-terminal His6-tagged linked Zika virus NS2B-NS3 protease domain expressed in Escherichia coli Bl21(DE3) using Bz-Nle-Lys-Lys-Arg-AMC as substrate after 30 mins by Cornish-Bowden plot analysis
T2 sequence (A0A024AXB9 whole entry, the tested form may be a part): as the sequence (A0A024AXB9 as listed by the source) above
Outline: (§1)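 Fluorogenic substrate Bz-Nle-Lys-Lys-Arg-AMC against linked gZiPro, run at four substrate concentrations across a range of inhibitor concentrations. Ki comes from nonlinear least-squares fits to a noncompetitive inhibition model, and the mode is checked on Cornish–Bowden plots.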

Nonstructural protein 3 [4] = molecular target: T2, Nonstructural protein 3; assay: Binding affinity to C-terminal His6-tagged linked Zika virus NS2B-NS3 protease domain by SPR analysis
Outline: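 Dissociation constants measured by surface plasmon resonance, with the linked Zika NS2B-NS3 protease (gZiPro) immobilized on the chip.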

[5] = Selectivity index, ratio of IC50 for C-terminal His6-tagged linked Dengue virus serotype 2 NS2B-NS3 protease domain expressed in Escherichia coli Bl21(DE3) to Ki for non-competitive inhibition of C-terminal His6-tagged linked Zika virus NS2B-NS3 protease domain expressed in Escherichia coli Bl21(DE3)
[6] = Selectivity index, ratio of IC50 for C-terminal His6-tagged linked West Nile virus NS2B-NS3 protease domain expressed in Escherichia coli Bl21(DE3) to Ki for non-competitive inhibition of C-terminal His6-tagged linked Zika virus NS2B-NS3 protease domain expressed in Escherichia coli Bl21(DE3)
Genome polyprotein [7] = molecular target: Genome polyprotein (dengue virus type 2, UniProt P29990); assay: Inhibition of C-terminal His6-tagged linked Dengue virus serotype 2 NS2B-NS3 protease domain expressed in Escherichia coli Bl21(DE3) preincubated for 15 mins followed by Abz-Nle-Lys-Arg-Arg-Ser-3-(NO2)Tyr substrate addition and measured for 15 mins by fluorescence method
Genome polyprotein (dengue virus type 2, UniProt P29990), sequence (P29990 1346-1475 limits assumed): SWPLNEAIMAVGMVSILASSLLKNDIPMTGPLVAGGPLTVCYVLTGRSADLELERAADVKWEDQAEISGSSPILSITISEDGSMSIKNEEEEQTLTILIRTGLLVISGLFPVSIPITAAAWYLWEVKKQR
Genome polyprotein (dengue virus type 2, UniProt P29990), sequence (P29990 1476-2093 limits assumed): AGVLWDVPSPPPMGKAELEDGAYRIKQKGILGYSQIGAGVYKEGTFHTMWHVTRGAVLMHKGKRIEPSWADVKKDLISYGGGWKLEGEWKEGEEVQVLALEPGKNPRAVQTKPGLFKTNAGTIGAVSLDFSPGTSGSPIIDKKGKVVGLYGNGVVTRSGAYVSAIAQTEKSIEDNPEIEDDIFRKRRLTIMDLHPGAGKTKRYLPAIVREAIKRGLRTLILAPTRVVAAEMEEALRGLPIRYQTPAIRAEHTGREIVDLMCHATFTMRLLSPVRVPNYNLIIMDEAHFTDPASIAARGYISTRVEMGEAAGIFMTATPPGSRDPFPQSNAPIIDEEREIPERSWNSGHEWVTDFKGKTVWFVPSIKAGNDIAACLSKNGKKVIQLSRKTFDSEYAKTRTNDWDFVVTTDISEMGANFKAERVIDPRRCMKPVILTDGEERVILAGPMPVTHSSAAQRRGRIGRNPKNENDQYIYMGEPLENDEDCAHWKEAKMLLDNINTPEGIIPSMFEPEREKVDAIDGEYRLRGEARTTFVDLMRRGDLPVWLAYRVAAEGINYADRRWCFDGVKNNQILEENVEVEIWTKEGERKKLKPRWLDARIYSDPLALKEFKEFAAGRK
Outline: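 DENV-2 NS2B-NS3 protease used at 100 nM against the FRET substrate Abz-Nle-Lys-Arg-Arg-Ser-3-(NO2)Tyr. IC50 values were calculated for a substrate concentration of 50 μM.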

Nonstructural protein 3 [8] = molecular target: T2, Nonstructural protein 3; assay: Inhibition of C-terminal His6-tagged unlinked Zika virus NS2B-NS3 protease domain expressed in Escherichia coli Bl21(DE3) using Bz-Nle-Lys-Lys-Arg-AMC as substrate after 30 mins by fluorophotometric method
Outline: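 Unlinked Zika NS2B-NS3 protease at 0.5 nM with Bz-Nle-Lys-Lys-Arg-AMC substrate.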

Nonstructural protein 3 [9] = molecular target: T2, Nonstructural protein 3; assay: Inhibition of C-terminal His6-tagged linked Zika virus NS2B-NS3 protease domain expressed in Escherichia coli Bl21(DE3) using Bz-Nle-Lys-Lys-Arg-AMC as substrate after 30 mins by fluorophotometric method; outline: as §1
[10] = molecular target: Prothrombin (Homo sapiens) (UniProt P00734); assay: Inhibition of thrombin (unknown origin) at 25 uM using Boc-Val-Pro-Arg-AMC as substrate preincubated for 15 mins followed by substrate addition and measured for 10 mins by fluorescence assay
Outline: (§2)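 Serine protease counter-screens (thrombin, trypsin), tested up to a highest concentration of 25 or 50 μM.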

Trypsin (Homo sapiens) = Trypsin (Homo sapiens) (UniProt P07477+P07478+P35030); assay: Inhibition of trypsin (unknown origin) at 25 uM using Boc-Val-Pro-Arg-AMC as substrate preincubated for 15 mins followed by substrate addition and measured for 10 mins by fluorescence assay; assay type: protein assay; outline: as §2
Huh-7 = assay: Cytotoxicity against human HuH7 cells assessed as reduction in cell viability up to 12.5 uM after 24 to 48 hrs by CellTiter-Blue assay; assay type: cell-based
Outline: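 Huh-7 cells exposed to compounds for 24 h and 48 h. Metabolic activity is read as % reduction relative to nontreated cells, with 80% viability used as the cutoff.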

[11] = molecular target: T1, Nonstructural protein 3 (Zika virus); assay: Inhibition of C-terminal His6-tagged unlinked Zika virus NS2B-NS3 protease domain expressed in Escherichia coli Bl21(DE3) at 200 to 400 nM using Bz-Nle-Lys-Lys-Arg-AMC as substrate after 30 mins in presence of cn-716 by fluorophotometric method

Compound | inhibition [1] | IC50 (Genome polyprotein [2]) | Ki (Nonstructural protein 3 [3]) | Kd (Nonstructural protein 3 [4]) | Selectivity Index [5] | Selectivity Index [6] | IC50 (Genome polyprotein [7]) | IC50 (Nonstructural protein 3 [8]) | IC50 (Nonstructural protein 3 [9]) | inhibition [10] | inhibition (Trypsin (Homo sapiens)) | Activity (Huh-7) | inhibition [11]
COc1ccc(C[C@H]2C(=O)N[C@@H](Cc3ccccc3)C(=O)N[C@H](C(N)=O)CSCC(=O)N[C@@H](Cc3ccc(O)cc3)C(=O)N[C@@H]([C@@H](C)O)C(=O)N[C@@H](CC(N)=O)C(=O)N[C@@H](Cc3ccccc3)C(=O)N[C@@H](Cc3ccc(O)cc3)C(=O)N[C@@H](CC(C)C)C(=O)N[C@@H](Cc3ccc(O)cc3)C(=O)N3CCC[C@H]3C(=O)N[C@@H](Cc3ccc(O)cc3)C(=O)N2C)cc1 ({CH2CO}-YTNFYLYPY[NMeY](Me)FC-NH2; thioether N-12) | inactive | > 20000 nM | 2000 nM | 8 nM | > 10 | > 10 | > 20000 nM | 2200 nM | 3300 nM | – | – | – | –
CC[C@H](C)[C@@H]1NC(=O)[C@H](C)NC(=O)[C@@H](Cc2ccc(O)cc2)NC(=O)CSC[C@@H](C(N)=O)NC(=O)[C@H](CC(N)=O)NC(=O)[C@H](CC(C)C)N(C)C(=O)[C@H](Cc2ccc(O)cc2)NC(=O)[C@H](CCCCN)NC(=O)[C@H](CC(N)=O)NC(=O)[C@H](Cc2ccc(O)cc2)NC(=O)[C@H](Cc2ccc(OC)cc2)N(C)C(=O)[C@H]([C@@H](C)CC)NC1=O | inactive | > 20000 nM | 3500 nM | 168 nM | – | – | > 20000 nM | 3200 nM | 7100 nM | – | – | – | –
CC[C@H](C)[C@@H]1NC(=O)[C@H](CC(N)=O)NC(=O)[C@H](C(C)C)NC(=O)[C@H](CC(C)C)NC(=O)[C@H]([C@@H](C)O)NC(=O)[C@H](CC(N)=O)NC(=O)[C@H](Cc2ccc(OC)cc2)N(C)C(=O)[C@H]([C@@H](C)CC)NC(=O)[C@H](CCCCN)NC(=O)[C@H](Cc2c[nH]c3ccccc23)NC(=O)[C@H](Cc2ccc(O)cc2)NC(=O)CSC[C@@H](C(N)=O)NC1=O ({CH2CO}-YWKI[NMeY](Me)NTLVNIC-NH2; thioether N-12) | inactive | > 10000 nM | 800 nM | 20 nM | 4 | 9 | > 10000 nM | 1500 nM | 1320 nM | inactive | inactive | Non-Toxic | –
CC(C)C[C@@H]1NC(=O)[C@H]([C@@H](C)O)NC(=O)[C@H](Cc2ccc(O)cc2)NC(=O)CSC[C@@H](C(N)=O)NC(=O)[C@H](Cc2ccccc2)NC(=O)[C@H](Cc2ccccc2)NC(=O)[C@H]([C@@H](C)O)NC(=O)CN(C)C(=O)[C@H](CC(N)=O)NC(=O)[C@H](Cc2cnc[nH]2)NC(=O)[C@H](Cc2ccccc2)NC(=O)[C@@H]2CCCN2C1=O ({CH2CO}-YTLPFHN[Sar]TFFC-NH2; thioether N-12) | inactive | > 20000 nM | > 100000 nM | 5 nM | – | – | > 20000 nM | ≥ 50000 nM | – | – | – | – | –
CC[C@H](C)[C@@H]1NC(=O)CN(C)C(=O)[C@H](Cc2ccc(O)cc2)NC(=O)CSC[C@@H](C(N)=O)NC(=O)[C@@H]2CCCN2C(=O)[C@H]([C@@H](C)CC)NC(=O)[C@H](Cc2ccc(OC)cc2)N(C)C(=O)[C@H](Cc2ccc(OC)cc2)N(C)C(=O)[C@H](CC(N)=O)NC(=O)[C@H](Cc2ccc(O)cc2)NC(=O)[C@H](CCCCN)NC(=O)[C@H](C)NC1=O ({CH2CO}-Y[Sar]IAKYN[NMeY](Me)[NMeY](Me)IPC-NH2; thioether N-12) | inactive | ≥ 20000 nM | 20400 nM | 9 nM | – | – | ≥ 20000 nM | 4600 nM | 16500 nM | – | – | – | –
COc1ccc(C[C@H]2C(=O)N[C@@H](CCCCN)C(=O)N(C)[C@@H](Cc3ccccc3)C(=O)N[C@@H](CCCCN)C(=O)N(C)[C@@H](CO)C(=O)N(C)[C@@H](Cc3ccc(OC)cc3)C(=O)N[C@@H](CCCCN)C(=O)N(C)[C@@H](Cc3ccc(OC)cc3)C(=O)N(C)[C@@H](Cc3ccc(OC)cc3)C(=O)N[C@@H](CCCCN)C(=O)N[C@H](C(N)=O)CSCC(=O)N[C@@H](Cc3ccc(O)cc3)C(=O)N2C)cc1 ({CH2CO}-Y[NMeY](Me)K[NMeF]K[NMeS][NMeY](Me)K[NMeY](Me)[NMeY](Me)KC-NH2; thioether N-12) | inactive | 3900 nM | 440 nM | 9 nM | > 10 | > 10 | 1700 nM | 250 nM | 620 nM | inactive | inactive | Non-Toxic | Active
